This is an account of results in PubChem BioAssay AID651924 (Vanderbilt Specialized Chemistry Center, 2012).

The target of the assay is Muscarinic acetylcholine receptor M2 (Homo sapiens) (UniProt P08172). The assay is described as follows: human M2 receptor potentiation, selectivity assay for M5 PAM project, CHO cells (AID 651924). The settings on record: CHO-K1 hM2/Gqi5, calcium flux Fluo-4, ACh EC20; series mostly up to 30 µM. The method, boiled down:
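Assay system: CHO-K1 hM2/Gqi5 cells. Buffer or medium: HEPES/probenecid-supplemented HBSS, pH 7.4. Reagent: acetylcholine EC20. Doses: final DMSO 0.3%. Times: 1.5 min compound, 50 s agonist, 25 °C. Technique: Fluo-4 AM calcium mobilization fluorescence. Read-out: % of maximal acetylcholine response.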

Active and inactive are the calls of the source. How the calls were made is not given here.

Chain of Muscarinic acetylcholine receptor M2 (Homo sapiens) (P08172 whole entry, looked up): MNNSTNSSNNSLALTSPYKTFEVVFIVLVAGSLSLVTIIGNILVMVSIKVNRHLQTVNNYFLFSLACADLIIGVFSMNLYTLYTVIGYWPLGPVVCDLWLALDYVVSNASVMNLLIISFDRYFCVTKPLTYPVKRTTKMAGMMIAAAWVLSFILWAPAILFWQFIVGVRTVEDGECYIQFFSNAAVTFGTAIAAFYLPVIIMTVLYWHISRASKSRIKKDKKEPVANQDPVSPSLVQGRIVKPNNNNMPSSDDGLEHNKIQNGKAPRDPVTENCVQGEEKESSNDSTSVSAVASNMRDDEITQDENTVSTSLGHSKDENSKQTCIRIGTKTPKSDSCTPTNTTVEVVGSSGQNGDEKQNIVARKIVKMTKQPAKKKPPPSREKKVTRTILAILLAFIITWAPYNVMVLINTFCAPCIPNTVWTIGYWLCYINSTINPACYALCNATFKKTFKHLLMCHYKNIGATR

For `O=C1C(=O)N(CCOc2ccccc2)c2ccc(OC(F)(F)F)cc21`, the outcome was inactive.
